Among the data in ChEMBL document CHEMBL1641579, “Synthesis and biological evaluation of 7-substituted-1-(3-bromophenylamino)isoquinoline-4-carbonitriles as inhibitors of myosin light chain kinase and epidermal growth factor receptor” (Bioorg Med Chem, 2011) are Activity values, retold here.

Test [1] concerns the target T1, Serine/threonine-protein kinase BRSK1 (Homo sapiens) (UniProt Q8TDC3).
T1 sequence (whole entry): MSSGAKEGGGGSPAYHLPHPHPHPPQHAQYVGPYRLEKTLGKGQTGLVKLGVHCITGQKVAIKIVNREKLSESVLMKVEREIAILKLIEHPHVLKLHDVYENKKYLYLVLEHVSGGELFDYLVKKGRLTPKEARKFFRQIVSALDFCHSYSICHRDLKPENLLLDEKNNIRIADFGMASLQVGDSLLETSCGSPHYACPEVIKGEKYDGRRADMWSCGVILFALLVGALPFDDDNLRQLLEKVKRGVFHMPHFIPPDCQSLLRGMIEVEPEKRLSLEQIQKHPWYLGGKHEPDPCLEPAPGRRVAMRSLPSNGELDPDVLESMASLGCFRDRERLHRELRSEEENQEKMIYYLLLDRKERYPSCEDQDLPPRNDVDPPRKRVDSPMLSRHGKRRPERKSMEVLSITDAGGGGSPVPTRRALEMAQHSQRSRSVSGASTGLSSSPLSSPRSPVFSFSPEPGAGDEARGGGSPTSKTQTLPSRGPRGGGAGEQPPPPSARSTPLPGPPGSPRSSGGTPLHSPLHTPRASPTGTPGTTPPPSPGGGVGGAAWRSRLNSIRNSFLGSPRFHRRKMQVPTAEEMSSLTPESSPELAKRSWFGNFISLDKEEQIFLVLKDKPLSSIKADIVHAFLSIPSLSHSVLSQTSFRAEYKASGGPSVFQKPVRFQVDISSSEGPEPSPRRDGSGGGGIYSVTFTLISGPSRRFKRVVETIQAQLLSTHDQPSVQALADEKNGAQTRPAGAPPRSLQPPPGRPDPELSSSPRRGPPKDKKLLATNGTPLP
As to the kind of experiment: Inhibition of BRSK1 assessed as residual activity at 10 uM. The gist of the method:
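Kinase panel screen run as a radioactive activity assay at single compound concentration. Score reported as percent activity remaining relative to DMSO controls (100%).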

Test [2] addresses T2, Serine/threonine-protein kinase Sgk1 (Homo sapiens) (UniProt O00141).
T2 sequence (whole entry): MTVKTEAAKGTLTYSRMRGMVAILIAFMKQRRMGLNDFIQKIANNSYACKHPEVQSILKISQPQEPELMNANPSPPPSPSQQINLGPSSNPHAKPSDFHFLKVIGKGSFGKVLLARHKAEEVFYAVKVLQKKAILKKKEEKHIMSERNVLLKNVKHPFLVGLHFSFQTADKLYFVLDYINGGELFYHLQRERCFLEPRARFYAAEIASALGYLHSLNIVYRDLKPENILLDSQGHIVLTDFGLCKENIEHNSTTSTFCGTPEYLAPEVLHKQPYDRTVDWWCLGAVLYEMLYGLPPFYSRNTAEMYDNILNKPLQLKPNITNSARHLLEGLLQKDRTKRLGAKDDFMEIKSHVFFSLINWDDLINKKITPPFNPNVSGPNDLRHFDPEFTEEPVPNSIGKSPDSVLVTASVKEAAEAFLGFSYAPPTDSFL
As to the kind of experiment: Inhibition of SGK1 assessed as residual activity at 10 uM. The gist of the method: (§1)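 Panel screen by radioactive kinase assay at a single inhibitor concentration. Score is the percent activity remaining relative to DMSO controls (100%).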

Test [3] deals with Ribosomal protein S6 kinase beta-1 (Homo sapiens) (UniProt P23443). The test is described as follows: Inhibition of S6K1 assessed as residual activity at 10 uM. The gist of the method:
as §1

The target in test [4] is T3, Dual specificity protein kinase TTK (Homo sapiens) (UniProt P33981).
T3 sequence (whole entry): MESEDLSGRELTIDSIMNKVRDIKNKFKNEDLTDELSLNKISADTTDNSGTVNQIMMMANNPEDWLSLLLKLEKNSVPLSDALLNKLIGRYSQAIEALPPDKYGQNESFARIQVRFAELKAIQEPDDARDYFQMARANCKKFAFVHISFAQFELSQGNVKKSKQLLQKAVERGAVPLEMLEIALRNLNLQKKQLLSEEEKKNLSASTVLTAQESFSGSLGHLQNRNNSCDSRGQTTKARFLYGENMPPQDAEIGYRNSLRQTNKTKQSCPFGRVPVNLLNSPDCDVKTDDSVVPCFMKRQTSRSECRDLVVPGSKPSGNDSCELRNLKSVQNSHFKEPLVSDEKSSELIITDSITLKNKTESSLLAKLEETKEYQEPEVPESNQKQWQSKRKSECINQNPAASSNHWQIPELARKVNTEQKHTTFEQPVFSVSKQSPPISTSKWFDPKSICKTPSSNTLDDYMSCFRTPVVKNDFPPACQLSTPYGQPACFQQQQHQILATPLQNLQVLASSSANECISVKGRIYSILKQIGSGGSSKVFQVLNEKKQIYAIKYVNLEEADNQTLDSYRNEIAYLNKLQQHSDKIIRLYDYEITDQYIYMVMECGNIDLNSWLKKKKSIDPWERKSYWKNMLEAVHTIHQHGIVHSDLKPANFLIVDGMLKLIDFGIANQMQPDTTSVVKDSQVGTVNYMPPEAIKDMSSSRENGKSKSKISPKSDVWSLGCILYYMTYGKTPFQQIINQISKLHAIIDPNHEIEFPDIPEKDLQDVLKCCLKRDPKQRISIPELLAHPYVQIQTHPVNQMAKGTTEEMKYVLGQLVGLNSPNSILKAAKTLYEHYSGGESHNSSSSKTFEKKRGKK
As to the kind of experiment: Inhibition of TTK assessed as residual activity at 10 uM. Summed up: as §1

Test [5] has as its target T4, Serine/threonine-protein kinase Nek2 (Homo sapiens) (UniProt P51955).
T4 sequence (whole entry): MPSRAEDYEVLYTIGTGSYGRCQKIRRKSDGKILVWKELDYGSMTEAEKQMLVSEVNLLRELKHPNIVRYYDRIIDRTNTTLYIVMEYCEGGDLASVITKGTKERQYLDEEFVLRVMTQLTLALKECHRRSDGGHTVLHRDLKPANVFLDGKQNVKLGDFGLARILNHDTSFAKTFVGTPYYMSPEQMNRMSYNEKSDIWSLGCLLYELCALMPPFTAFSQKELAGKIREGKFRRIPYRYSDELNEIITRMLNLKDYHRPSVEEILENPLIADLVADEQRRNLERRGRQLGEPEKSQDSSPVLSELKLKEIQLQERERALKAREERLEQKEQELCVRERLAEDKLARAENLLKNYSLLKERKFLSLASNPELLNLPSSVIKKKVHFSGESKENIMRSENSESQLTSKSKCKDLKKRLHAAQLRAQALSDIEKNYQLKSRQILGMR
The test is described as follows: Inhibition of NEK2A assessed as residual activity at 10 uM. Summed up: as §1

Sequence of Ribosomal protein S6 kinase beta-1 (Homo sapiens) (P23443 whole entry, looked up): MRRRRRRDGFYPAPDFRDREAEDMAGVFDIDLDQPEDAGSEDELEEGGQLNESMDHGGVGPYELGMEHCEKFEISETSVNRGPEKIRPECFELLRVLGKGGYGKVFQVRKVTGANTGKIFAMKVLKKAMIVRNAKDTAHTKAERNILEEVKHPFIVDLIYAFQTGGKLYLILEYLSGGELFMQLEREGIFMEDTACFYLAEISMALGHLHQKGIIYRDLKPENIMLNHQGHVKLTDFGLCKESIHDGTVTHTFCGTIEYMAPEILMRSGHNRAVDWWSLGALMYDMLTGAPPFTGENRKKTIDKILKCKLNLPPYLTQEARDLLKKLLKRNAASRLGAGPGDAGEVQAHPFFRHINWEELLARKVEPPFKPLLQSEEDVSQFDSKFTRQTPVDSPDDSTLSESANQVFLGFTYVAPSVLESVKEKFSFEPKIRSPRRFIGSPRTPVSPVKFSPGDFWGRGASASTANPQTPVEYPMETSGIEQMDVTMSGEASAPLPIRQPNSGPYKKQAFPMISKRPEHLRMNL

On to `CN1CCN(CCC(=O)Nc2ccc3c(C#N)cnc(Nc4cccc(Br)c4)c3c2)CC1`, for which the Activity in test [1] worked out at 89%; in test [2], 91%; in test [3], 82%; in test [4], 81%; in test [5], 100%.

Take `CN(C)CCCC(=O)Nc1ccc2c(C#N)cnc(Nc3cccc(Br)c3)c2c1`: the Activity in test [1] turned out to be 66%; in test [2] it was 82%; in test [3] it was 84%; in test [4], 96%; in test [5] it was 100%.

Consider `CN(C)C/C=C/C(=O)Nc1ccc2c(C#N)cnc(Nc3cccc(Br)c3)c2c1`, for which the Activity came to 95% in test [1]; 82% in test [2]; 71% in test [3]; 74% in test [4]; 98% in test [5].
